Molecular target: T1, Aldehyde dehydrogenase 1A1 (Rattus norvegicus) (UniProt P51647)
T1 sequence (whole entry): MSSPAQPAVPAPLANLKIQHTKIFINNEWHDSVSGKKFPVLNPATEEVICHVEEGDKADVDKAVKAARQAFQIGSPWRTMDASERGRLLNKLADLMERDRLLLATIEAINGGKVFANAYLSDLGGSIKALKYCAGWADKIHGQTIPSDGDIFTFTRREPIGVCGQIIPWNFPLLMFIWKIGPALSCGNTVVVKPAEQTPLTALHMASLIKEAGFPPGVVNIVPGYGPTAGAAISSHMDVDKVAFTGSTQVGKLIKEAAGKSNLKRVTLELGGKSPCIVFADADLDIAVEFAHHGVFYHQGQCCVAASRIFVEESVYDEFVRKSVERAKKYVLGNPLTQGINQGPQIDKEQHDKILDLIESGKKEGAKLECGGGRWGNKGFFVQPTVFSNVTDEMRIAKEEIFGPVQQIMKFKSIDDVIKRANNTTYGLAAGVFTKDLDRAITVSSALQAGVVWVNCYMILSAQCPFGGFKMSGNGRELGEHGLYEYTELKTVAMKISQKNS
Experiment: Evaluated in vivo for inhibition of liver mitochondrial aldehyde dehydrogenase activity 2 hour after administering into rats, at a dose of 1.25 mmol/kg
Format: organism-based
Settings: scale: nmol of acetaldehyde(AcH) oxide per minute per mg of protein
Outline: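 Rats given 1.25 mmol/kg ip; controls given saline. Killed 2 h later. Intact liver mitochondria prepared at 0 °C and kept cold until assay. After 5-min preincubation at 38 °C, 200 nmol AcH added. Quenched after 5 min with HClO₄. Activity given as nmol AcH oxidized/min/mg protein (Lowry), mean ± SEM.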

Activity	SMILES
2.68	c1ccc(CNC2CC2)cc1
3.48	CN(Cc1ccccc1)C1CC1
